Measurements reported in PMC3032084 (Nature chemical biology, 2009).
Entries after “also recorded” stand apart in the source; their conditions may differ.

How the values were obtained:
[1] = target: YFP-labeled PTHR (UniProt Q03431); assay: FRET or BRET
[2] = target: PTHR variant that lacks the N domain and is tagged extracellularly with GFP; assay: FRET or BRET
[3] = system: Rab7-GFP; assay: Co-localization of ligand with Rab7-GFP late endosomes; type: cell-based; conditions: even after 30 min of incubation
[4] = system: adenylyl cyclases; assay: Co-localization of ligand with BODIPY-Fsk labeled adenylyl cyclases; type: cell-based; conditions: cells transiently transfected with PTHR
Outline: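 HEK293 cells transiently transfected with PTHR. Cellular adenylyl cyclases labeled with BODIPY-labeled forskolin, which labels all cells. A TMR-labeled test peptide ligand marks only the PTHR-expressing cells. After ligand binding, the distribution of the BODIPY-Fsk signal is compared with the ligand signal (internalized punctae vs diffuse) by live-cell fluorescence imaging.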

[5] = system: Rab5-GFP; assay: Co-localization of ligand with Rab5-GFP early endosomes; type: cell-based; conditions: Rab5-GFP-transfected cells
Outline: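 Live HEK293 cells transfected with Rab5-GFP were imaged at room temperature 48 h post-transfection by spinning-disc confocal microscopy. Cells were washed with HEPES buffer containing 0.1% BSA. TMR-labelled ligand was added and removed by perfusion. Z-stacks were taken at 0.3-μm steps. Co-localization was scored by Pearson's correlation coefficient.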

[6] = system: GFP-N-PTHR; assay: Live cell confocal co-localization of ligand with GFP-N-PTHR; type: cell-based; conditions: TMR-labeled ligand, after washout
[7] = target: T1, PTHR (GFP-N-PTHR) (Homo sapiens, UniProt Q03431); type: binding; conditions: for ligand dissociation after washout: GFP fluorescence recovery after rapid removal of ligand; for decrease in GFP emission: saturating concentration (15 μM), hormone binding to receptor
T1 sequence (Q03431 27-593): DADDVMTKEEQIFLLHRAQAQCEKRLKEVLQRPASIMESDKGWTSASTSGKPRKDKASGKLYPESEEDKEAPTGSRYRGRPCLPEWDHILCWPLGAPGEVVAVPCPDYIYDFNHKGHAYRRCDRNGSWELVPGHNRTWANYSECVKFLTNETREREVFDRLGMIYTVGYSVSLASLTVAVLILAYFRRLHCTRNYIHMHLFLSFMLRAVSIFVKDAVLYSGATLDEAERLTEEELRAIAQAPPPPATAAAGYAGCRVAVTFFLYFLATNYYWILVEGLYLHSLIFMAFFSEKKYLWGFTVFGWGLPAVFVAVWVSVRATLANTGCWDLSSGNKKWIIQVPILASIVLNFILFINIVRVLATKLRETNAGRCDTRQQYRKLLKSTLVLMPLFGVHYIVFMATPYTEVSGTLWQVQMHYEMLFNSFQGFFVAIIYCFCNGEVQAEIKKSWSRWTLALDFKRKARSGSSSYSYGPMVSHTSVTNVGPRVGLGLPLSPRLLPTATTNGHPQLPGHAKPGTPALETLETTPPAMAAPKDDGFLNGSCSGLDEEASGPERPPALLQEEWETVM

[8] = system: early endosomal antigen 1 (EEA-1); assay: Co-localization of ligand with GFP-tagged EEA-1; type: cell-based; conditions: data not shown
[9] = system: Gαs-GFP; assay: Live cell confocal co-localization of ligand with Gαs-GFP; type: cell-based; conditions: TMR-labeled ligand, after washout
[10] = target: T2, PTHR co-expressed with DN-Gs (Homo sapiens, UniProt Q03431); assay: Ligand dissociation by FRET with co-expressed dominant-negative Gαs; type: binding; conditions: co-expression of DN-Gs
T2 sequence (Q03431 27-593): T1 sequence (Q03431 27-593)

[11] = system: cAMP via PTHR in HEK293 cells; assay: cAMP accumulation/degradation by FRET sensor Epac-CFP/YFP; type: cell-based; conditions: PTHrP1–36 100 nM, PTH1–34 text 1−10 nM
[12] = target: T3, PTHR (PTHR-CFP/YFP) (Homo sapiens, UniProt Q03431); assay: PTHR activation/deactivation by intramolecular FRET; type: cell-based; conditions: PTHR-CFP/YFP FRET after washout
T3 sequence (Q03431 27-462 limits assumed): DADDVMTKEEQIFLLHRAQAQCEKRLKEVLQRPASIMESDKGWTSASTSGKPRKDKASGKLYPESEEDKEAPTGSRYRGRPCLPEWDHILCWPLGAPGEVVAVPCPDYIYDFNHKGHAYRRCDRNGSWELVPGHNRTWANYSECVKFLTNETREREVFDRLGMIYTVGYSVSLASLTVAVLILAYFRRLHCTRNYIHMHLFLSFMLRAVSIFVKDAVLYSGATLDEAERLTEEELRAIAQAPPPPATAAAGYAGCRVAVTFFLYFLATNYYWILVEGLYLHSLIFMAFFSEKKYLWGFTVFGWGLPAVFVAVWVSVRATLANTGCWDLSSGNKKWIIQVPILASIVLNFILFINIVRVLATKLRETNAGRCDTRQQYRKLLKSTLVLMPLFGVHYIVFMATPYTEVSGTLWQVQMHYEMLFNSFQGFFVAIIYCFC

[13] = target: PTHR N-terminally tagged with green fluorescent protein (UniProt Q03431); assay: FRET or BRET
[14] = system: PTHR; conditions: membranes, ref [6]; cited from earlier work

Gs-CFP (Gαs/Gβ1/Gγ2-CFP) (from UniProt P63092 1-394; P62873 1-340; P59768 1-71) (complex; other documents disagree on this pair)
tau, PTHR-Gs dissociation (turn off) after washout of PTHrP(1-36) [1]: 48.1 s | tau, PTHR-Gs interaction (switch on) with PTH(1-34) [1]: 0.96 s | tau, PTHR-Gs interaction (switch on) with PTHrP(1-36) [1]: 1.58 s

M-PTH(1-14) labelled with tetramethylrhodamine (peptide)
tau, dissociation (single step) [2]: 15.8 s

PTH1–34-TMR: PTH ligand tagged at Lys13 with tetramethylrhodamine
co-localization with Rab7-GFP [3]: No co-localization | BODIPY-Fsk (adenylyl cyclase) distribution/co-localization with ligand [4]: strongly co-localized with the ligand as internalized punctae | co-localization with Rab5-labeled endosomes [5]: all of the internalized PTH1–34-TMR co-localized with Rab5-labeled endosomes | co-localization with GFP-N-PTHR [6]: strong co-localization with both GFP-N-PTHR and Gas-GFP; also recorded: little or no TMR fluorescence from PTH1–34-TMR was detected at the cell surface; also recorded: remained closely associated during receptor internalization | ligand dissociation after washout [7]: most of the ligand remaining bound to the receptor after washout | decrease in GFP emission [7]: ~ 20% | co-localization with EEA-1-GFP [8]: also co-localized with the early endosomal antigen 1 (EEA-1) | co-localization with Gαs-GFP [9]: strong co-localization with both GFP-N-PTHR and Gas-GFP; also recorded: persisted over a period of 30 min in endosomes but not at the cell surface | effect of DN-Gs on ligand release [10]: no effect

PTH1–84: PTH is represented by PTH1–84
Epac-FRET (cAMP) signal after ligand washout [11]: remained fully stable after washout | persistence of active receptor state after ligand removal [12]: stable active state that persisted well after removal of ligand

PTH(1-34) tagged at Lys13 with tetramethylrhodamine (peptide)
koff, fast step (intercept) [13]: 0.46 s⁻¹ | tau fast, dissociation (turn off) [13]: 1.5 s | tau slow, association (switch on) [13]: 1.15 s

PTHrP1–36-TMR: TMR-labeled PTHrP1–36
BODIPY-Fsk (adenylyl cyclase) distribution/co-localization with ligand [4]: the labeled forskolin remained diffuse | co-localization with GFP-N-PTHR [6]: did not co-localize with either GFP-N-PTHR or Gαs-GFP; also recorded: alone is detected as small puntae at internalized sites | ligand dissociation after washout [7]: complete dissociation of the ligand from the receptor | decrease in GFP emission [7]: ~ 20% | co-localization with Gαs-GFP [9]: did not co-localize with either GFP-N-PTHR or Gαs-GFP; also recorded: only ligand-containing vesicles are observed

^125I-PTH1–34: radioligand of PTH1–34
stability of radioligand binding with GTPγS [14]: remains mostly stable in the presence of GTPγS

^125I-PTHrP1–36: radioligand of PTHrP1–36
stability of radioligand binding with GTPγS [14]: mostly destabilized by GTPγS
